For assay [1], the target named is T1, Transient receptor potential cation channel subfamily A member 1 (Homo sapiens, UniProt O75762). Nature of the assay: Agonist activity at TRPA1 isolated from human W138 cells expressed in HEK293T cells assessed as intracellular Ca2+ influx at 10 to 100 uM by Fluo-4 AM staining-based fluorescence analysis relative to allylisothiocyanate. The assay is classed as cell-based. The procedure, abridged: (§1)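 Tetracycline-induced (1 μg/mL) stable hTRPA1 in HEK T-REx cells, Fluo-4 AM loaded (3 μM, 1 h, 37 °C) in HEPES buffer pH 7.4 with probenecid; Ca2+ read at 37 °C. Compound 0.01−100 μM; HC-030031 30 μM pretreated 3 min. Responses as % of 5 μM ionomycin or of 100 μM AITC; TREx cells without TRPA1 as control; n = 4−8.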

In assay [2] the target is T1, Transient receptor potential cation channel subfamily A member 1. In words: Agonist activity at TRPA1 isolated from human W138 cells expressed in HEK T-REx cells assessed as intracellular Ca2+ influx at 10 to 100 uM by Fluo-4 AM staining-based fluorescence analysis. The class given is cell-based. Put shortly: as §1
The target of assay [3] is T2, Transient receptor potential cation channel subfamily V member 1 (Homo sapiens, UniProt Q8NER1). Nature of the assay: Antagonist activity at human brain TRPV1 expressed in HEK293T cells assessed as inhibition of heat-induced intracellular Ca2+ influx measured for 42 mins by fluorescence-based assay. The class given is cell-based, HEK-293T. Put shortly: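 hTRPV1-HEK293T, Fluo-4 loaded; antagonist pretreated 3 min, plate heated from 40 to 45 °C, Ca2+ signal recorded 42 min. Data as % of heat response; IC50 from dose curve; n = 4−10.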

Assay [4] addresses T2, Transient receptor potential cation channel subfamily V member 1. Nature of the assay: Competitive antagonist activity at human brain TRPV1 expressed in HEK293T cells assessed as inhibition of CAP-induced intracellular Ca2+ influx preincubated for 3 mins followed by CAP challenge. The assay is classed as cell-based. The note with it: HEK-293T. Put shortly:
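hTRPV1-HEK293T, Fluo-4 Ca2+ at 37 °C; antagonist (0.3−100 μM) preincubated 3 min then 0.01 μM capsaicin; DMSO final 0.1−1%. IC50 from dose−inhibition curves; data as % of 10 μM capsaicin.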

Assay [5] addresses T1, Transient receptor potential cation channel subfamily A member 1. Nature of the assay: Antagonist activity at TRPA1 isolated from human W138 cells expressed in HEK293T cells assessed as AITC-induced intracellular Ca2+ influx at 100 uM by Fluo-4 AM staining-based fluorescence analysis. The note with it: HEK-293T. The assay is classed as cell-based.
In assay [6] the target is T3, Transient receptor potential cation channel subfamily V member 3 (Homo sapiens) (UniProt Q8NET8).
T3 sequence (whole entry): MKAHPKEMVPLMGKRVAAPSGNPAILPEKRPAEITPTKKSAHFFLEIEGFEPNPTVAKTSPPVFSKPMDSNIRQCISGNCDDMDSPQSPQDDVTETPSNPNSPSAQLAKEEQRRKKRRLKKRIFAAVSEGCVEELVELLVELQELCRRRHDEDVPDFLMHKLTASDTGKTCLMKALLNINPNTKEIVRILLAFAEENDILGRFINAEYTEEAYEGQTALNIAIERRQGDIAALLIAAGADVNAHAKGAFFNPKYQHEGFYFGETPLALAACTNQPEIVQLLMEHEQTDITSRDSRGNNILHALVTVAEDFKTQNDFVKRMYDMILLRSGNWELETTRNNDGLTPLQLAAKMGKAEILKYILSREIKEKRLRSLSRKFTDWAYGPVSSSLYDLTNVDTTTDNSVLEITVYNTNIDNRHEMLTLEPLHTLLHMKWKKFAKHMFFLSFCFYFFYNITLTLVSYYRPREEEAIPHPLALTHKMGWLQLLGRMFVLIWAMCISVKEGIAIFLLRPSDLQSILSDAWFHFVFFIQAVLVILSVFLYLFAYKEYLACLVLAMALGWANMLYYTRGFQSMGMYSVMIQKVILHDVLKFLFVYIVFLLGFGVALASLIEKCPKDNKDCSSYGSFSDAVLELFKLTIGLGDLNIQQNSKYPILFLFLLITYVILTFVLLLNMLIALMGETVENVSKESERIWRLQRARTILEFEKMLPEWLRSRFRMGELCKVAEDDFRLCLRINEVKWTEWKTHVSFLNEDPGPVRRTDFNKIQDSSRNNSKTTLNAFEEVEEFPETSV
Nature of the assay: Antagonist activity at human TRPV3 expressed in HEK293T cells assessed as menthol-induced intracellular Ca2+ influx at 100 uM by Fluo-4 AM staining-based fluorescence analysis. The assay is classed as cell-based. The note with it: HEK-293T. Put shortly: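 hTRPV3 transiently expressed in HEK293T; loading and assay at 25 °C, Fluo-4 with probenecid buffer pH 7.4. Agonist 100 and 300 μM menthol, 5 μM ruthenium red as reference; 100 μM compound alone or pretreated 3 min. Data as % of 1000 μM menthol.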

The target in assay [7] is T2, Transient receptor potential cation channel subfamily V member 1. In words: Antagonist activity at human brain TRPV1 expressed in HEK293T cells assessed as CAP-induced intracellular Ca2+ influx at 100 uM by Fluo-4 AM staining-based fluorescence analysis. The conditions noted are these: HEK-293T. The class given is cell-based. The procedure, abridged: (§2)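 Stable hTRPV1 in HEK293T (G418 selected), Fluo-4 loaded, 37 °C. 100 μM compound alone, or pretreated 3 min before 0.01 μM capsaicin; 10 μM BCTC reference. Data as % of 10 μM capsaicin.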

Assay [8] shares this target. In words: Agonist activity at human brain TRPV1 expressed in HEK293T cells assessed as intracellular Ca2+ influx at 100 uM by Fluo-4 AM staining-based fluorescence analysis. The assay is classed as cell-based. The conditions noted are these: HEK-293T. Put shortly: as §2
For assay [9], the target named is Transient receptor potential cation channel subfamily M member 8 (Mus musculus) (UniProt Q8R4D5). The conditions noted are these: Dorsal root ganglion, HEK T-REx, 100 uM.
For assay [10] the target is unchanged. The note with it: Dorsal root ganglion, HEK T-REx, 100 uM. This is another data set of the same source.
Assay [11] has the same target. The conditions noted are these: Dorsal root ganglion, HEK T-REx, 100 uM. The source holds these as a separate data set.
For assay [12] the target is unchanged. The note with it: Dorsal root ganglion, HEK T-REx, 5 to 100 uM.
Assay [13] shares this target. The conditions noted are these: Dorsal root ganglion, HEK T-REx, 3 to 30 uM.
For assay [14] the target is unchanged. The note with it: Dorsal root ganglion, HEK T-REx, 10 to 50 uM.
For assay [15] the target is unchanged. The conditions noted are these: Dorsal root ganglion, HEK T-REx, 3 to 30 uM. This is another data set of the same source.
For assay [16] the target is unchanged. The conditions noted are these: Dorsal root ganglion, HEK T-REx, 10 to 50 uM. The source holds these as a separate data set.
Assay [17] deals with T2, Transient receptor potential cation channel subfamily V member 1. Nature of the assay: Antagonist activity at human brain TRPV1 expressed in HEK293T cells assessed as inhibition of proton-induced intracellular Ca2+ influx at 10 uM by fluorescence-based assay. The note with it: HEK-293T.

Calls of active or inactive are those of the source. The calls are words filed in the database; no cut-off is given here.

T1 sequence (O75762 whole entry): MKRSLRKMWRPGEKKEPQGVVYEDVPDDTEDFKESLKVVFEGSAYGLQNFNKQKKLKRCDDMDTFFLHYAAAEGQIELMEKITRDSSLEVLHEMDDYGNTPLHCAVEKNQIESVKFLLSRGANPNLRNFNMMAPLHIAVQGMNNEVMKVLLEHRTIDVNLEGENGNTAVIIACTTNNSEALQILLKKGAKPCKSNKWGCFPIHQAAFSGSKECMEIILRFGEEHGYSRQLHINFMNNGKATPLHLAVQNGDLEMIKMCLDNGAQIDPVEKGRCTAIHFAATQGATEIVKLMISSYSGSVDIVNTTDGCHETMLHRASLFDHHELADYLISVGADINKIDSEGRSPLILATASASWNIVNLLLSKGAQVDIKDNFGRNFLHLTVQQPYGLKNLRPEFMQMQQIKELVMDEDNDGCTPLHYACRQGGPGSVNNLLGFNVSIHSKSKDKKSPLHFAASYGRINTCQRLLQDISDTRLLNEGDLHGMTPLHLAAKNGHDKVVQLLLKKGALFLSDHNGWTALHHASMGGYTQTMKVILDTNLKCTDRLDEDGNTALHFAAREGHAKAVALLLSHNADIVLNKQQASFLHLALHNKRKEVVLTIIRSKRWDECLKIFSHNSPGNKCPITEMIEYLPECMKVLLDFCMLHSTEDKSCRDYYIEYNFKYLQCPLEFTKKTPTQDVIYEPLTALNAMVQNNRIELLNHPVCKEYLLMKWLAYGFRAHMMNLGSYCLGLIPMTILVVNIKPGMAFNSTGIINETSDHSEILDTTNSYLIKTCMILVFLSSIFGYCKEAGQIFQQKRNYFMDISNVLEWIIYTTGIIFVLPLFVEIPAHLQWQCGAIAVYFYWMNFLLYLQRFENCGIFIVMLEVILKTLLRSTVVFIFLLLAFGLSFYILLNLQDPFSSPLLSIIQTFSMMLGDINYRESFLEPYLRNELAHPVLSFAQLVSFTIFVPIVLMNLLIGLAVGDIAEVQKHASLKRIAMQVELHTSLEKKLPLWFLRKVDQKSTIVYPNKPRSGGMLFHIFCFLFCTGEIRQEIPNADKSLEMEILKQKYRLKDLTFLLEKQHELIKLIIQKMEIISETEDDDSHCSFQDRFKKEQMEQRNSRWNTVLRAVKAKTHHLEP
T2 sequence (Q8NER1 whole entry): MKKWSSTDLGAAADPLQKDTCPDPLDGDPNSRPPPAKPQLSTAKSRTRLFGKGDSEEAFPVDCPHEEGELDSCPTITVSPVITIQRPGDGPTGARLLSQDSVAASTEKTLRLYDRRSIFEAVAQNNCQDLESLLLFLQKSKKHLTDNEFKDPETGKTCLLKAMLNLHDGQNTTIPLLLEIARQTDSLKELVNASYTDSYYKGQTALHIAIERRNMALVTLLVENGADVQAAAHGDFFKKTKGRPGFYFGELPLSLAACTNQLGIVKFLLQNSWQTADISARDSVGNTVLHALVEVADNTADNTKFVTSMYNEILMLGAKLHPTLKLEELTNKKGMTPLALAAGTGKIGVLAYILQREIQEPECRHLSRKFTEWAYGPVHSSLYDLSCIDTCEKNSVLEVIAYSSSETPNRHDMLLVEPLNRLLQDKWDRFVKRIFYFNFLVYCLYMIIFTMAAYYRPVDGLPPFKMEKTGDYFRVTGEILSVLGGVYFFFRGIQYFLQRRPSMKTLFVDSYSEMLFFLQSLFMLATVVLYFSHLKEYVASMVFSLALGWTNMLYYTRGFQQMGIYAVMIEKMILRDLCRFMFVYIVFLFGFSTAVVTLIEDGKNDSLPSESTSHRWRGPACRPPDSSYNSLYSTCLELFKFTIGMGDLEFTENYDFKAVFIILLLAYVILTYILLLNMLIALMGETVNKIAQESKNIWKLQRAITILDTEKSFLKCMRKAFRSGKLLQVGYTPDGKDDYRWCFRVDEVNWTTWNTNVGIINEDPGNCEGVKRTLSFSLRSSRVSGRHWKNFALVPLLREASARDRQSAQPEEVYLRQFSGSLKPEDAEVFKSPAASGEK
Sequence of Transient receptor potential cation channel subfamily M member 8 (Mus musculus) (Q8R4D5 whole entry): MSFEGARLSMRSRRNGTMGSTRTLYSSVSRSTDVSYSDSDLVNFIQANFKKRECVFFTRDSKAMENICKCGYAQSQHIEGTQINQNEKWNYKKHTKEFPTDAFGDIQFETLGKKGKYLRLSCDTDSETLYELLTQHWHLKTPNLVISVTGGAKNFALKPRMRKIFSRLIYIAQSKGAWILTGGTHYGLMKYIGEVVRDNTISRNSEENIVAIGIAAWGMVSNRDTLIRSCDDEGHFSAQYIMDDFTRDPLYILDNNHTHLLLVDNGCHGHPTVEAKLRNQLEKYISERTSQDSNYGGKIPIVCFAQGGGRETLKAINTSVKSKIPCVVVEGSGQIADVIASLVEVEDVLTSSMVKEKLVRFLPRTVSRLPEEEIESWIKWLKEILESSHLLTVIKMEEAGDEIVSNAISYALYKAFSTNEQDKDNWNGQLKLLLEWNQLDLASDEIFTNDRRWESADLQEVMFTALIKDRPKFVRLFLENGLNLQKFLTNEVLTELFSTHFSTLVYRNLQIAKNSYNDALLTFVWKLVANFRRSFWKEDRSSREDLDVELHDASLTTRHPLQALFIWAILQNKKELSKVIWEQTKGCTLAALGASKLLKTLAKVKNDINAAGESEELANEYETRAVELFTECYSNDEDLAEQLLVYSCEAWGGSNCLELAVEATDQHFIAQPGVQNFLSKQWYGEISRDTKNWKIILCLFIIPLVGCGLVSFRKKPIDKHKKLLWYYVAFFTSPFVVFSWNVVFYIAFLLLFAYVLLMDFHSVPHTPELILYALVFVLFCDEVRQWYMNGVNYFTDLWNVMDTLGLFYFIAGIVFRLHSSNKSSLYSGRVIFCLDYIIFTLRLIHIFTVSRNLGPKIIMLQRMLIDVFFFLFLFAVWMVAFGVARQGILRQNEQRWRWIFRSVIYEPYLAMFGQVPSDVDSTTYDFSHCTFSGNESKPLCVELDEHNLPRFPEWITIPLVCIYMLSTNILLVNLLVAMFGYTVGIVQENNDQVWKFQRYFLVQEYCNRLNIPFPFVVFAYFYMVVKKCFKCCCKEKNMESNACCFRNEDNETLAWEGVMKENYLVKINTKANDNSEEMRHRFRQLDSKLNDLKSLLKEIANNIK

In the case of `CC[C@H]1C[C@@H]2CN3CCc4c([nH]c5ccc(OC)cc45)[C@](C(=O)OC)(C2)[C@H]13` [VOACANGINE], the Activity in assay [1] is 98%. For the same compound, the result in [2], in assay [5], in [6] and in assay [8] was inactive. In addition, the concentration for half-maximal inhibition (IC50) in assay [3] came out at 24 µM. Moreover, in assay [3] (HEK-293T), the inhibition entry was “Dose-dependent effect”. The inhibition result in assay [4], in assay [10], in assay [11], in assay [12], in assay [15] and in assay [16] was “Active” in each case. Besides, the outcome in assay [7] was Active. Moreover, the inhibition entry in assay [9], in assay [13], in assay [14] and in assay [17] was “inactive” in each case.

The IC50 is the point on the concentration scale where inhibition reaches its midpoint.
